Runt-SMMHC FRET = blocks binding of human RUNX1 Runt domain to CBFb-SMMHC. Q01196+Q13951. Cerulean-Runt/Venus-CBFb-SMMHC FRET ratio 530/480, 1 h. inhibition, % at 20 µM. 0.74% of 220,000 active. AID 1434;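 active means mean inhibition across duplicate retests at 20 µM reaching about 50%, limit read from the data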;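 further: 0% = DMSO wells and 100% = wells with excess untagged CBFb-SMMHC; inhibitors lower the FRET ratio by blocking Runt binding to CBFb-SMMHC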
CaV13 ICDI inh = Disruptors of the CACNA1D IQ motif to Ca2+-dependent inactivation inhibitor domain association, primary screening, Förster resonance energy transfer in intact living … | HEK cells, CFP/YFP FRET ICDI-IQ, plate reader, 10 min; percent FRET-ratio fall versus neutral wells | inhibition, % at 12.3 µM | 0.098% of 340,000 active;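 active means mean replicate inhibition of at least 30% and at least 1% of replicates passing that level; inconclusive means only one of the two criteria is met; inactive means neither criterion is met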;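 further: 0% = median of the neutral control wells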
HDAC3 inhib = blocks human histone deacetylase 3; AID 2718; recombinant HDAC3, fluorogenic peptide/trypsin coupled, fluorescence; inhibition, % at 8.3 µM; 0.15% of 320,000 active; in the data active means inhibition above about 26%, passing the limit was not always enough; inconclusive means no clear call, values can overlap the other calls
Target sequence (O15379 whole entry, looked up): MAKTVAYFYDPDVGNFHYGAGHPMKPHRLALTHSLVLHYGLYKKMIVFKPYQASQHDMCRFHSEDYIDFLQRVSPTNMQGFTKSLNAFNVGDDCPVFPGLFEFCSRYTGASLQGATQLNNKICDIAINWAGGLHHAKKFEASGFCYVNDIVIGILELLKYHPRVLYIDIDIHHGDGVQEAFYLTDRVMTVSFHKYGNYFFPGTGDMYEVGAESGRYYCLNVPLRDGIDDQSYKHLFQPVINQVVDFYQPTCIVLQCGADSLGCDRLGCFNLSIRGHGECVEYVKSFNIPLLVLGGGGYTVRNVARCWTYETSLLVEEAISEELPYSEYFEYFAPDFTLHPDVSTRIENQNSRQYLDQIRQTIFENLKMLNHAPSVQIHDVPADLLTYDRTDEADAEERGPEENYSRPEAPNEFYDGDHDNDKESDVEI
LANA-H2B inh = blocks KSHV LANA binding to histone H2A/H2B; Q9QR71; cell-free LANA-H2A/H2B peptide, fluorescence polarization; inhibition, % (test concentration not listed); 0.6% of 320,000 active; in the data active means inhibition mostly above about 10%, no sharp cut-off; inactive means mostly below about 6.7%
Runt-CBFb FRET = inhibitors of human RUNX1 Runt domain binding to CBFb; Q01196+Q13951; inhibition, % at 20 µM; Cerulean-Runt/Venus-CBFb FRET ratio 530/480, 1 h; 0.46% of 220,000 active;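 active means inhibition over about 50% at 20 µM in the single-dose screen, limit read from the data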;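 further: 0% = DMSO wells and 100% = excess unlabeled CBFb competitor control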
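test system = Cerulean-tagged RUNX1 Runt domain (FRET donor) fusion protein | reagent = Venus-CBFb binding partner, 100 nM | incubation = protein complex preformed 1 h, compound exposure 1 h, room temperature, dark | detection = FRET fluorescence | read-out basis = loss of energy transfer signal | controls = 5 µM unlabeled CBFb as full-inhibition high control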
RanGTP-Imp inh = inhibitors of RanGTP-importin-beta interaction, primary screen, biochemical, FRET, CFP-Ran, YFP-importin-beta, homogeneous; cell-free CFP-Ran/YFP-importin-beta FRET ratio; inhibition, % (no concentration beside the values); 1.1% of 300,000 active; AID 2216;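 active means more than half of the replicate wells show a fall in the fluorescence ratio signal beyond about 16%, limit read from the data, passing the limit was not always enough; inconclusive means exactly half of the replicate wells pass the set limit; inactive means fewer than half of replicates pass the limit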;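 further: 0% = DMSO wells and 100% = Ran loaded with GDP instead of GTP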
Runt-CBFb TRFRET = Runt-CBFb binding inhibition; inhibition, % at 20 µM; TR-FRET RUNX1 Runt domain-CBFb binding; 20% of 480 active; shares compounds with Runt-CBFb FRET; in the data active means inhibition above about 40%
YIC FRET counter = counter-screen: alters YIC FRET probe signal; shares compounds with RanGTP-Imp inh; Purified YIC probe, intramolecular FRET ratio YFP/CFP; IC50, µM; 40% of 1,000 active;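 active means fitted half-maximal inhibitory concentration no more than tenfold above the top dose tested; inconclusive means flat fit with 30 to 70% activity, or poor fit; inactive means half-maximal concentration beyond tenfold above the top dose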
Starred values were filed as active, the others as inactive; i = inactive; ? = inconclusive; . = no result shown. Hits are enriched below; roughly 1.9% of the tested compounds scored in any of these assays.

SMILES	Runt-SMMHC FRET	CaV13 ICDI inh	HDAC3 inhib	LANA-H2B inh	Runt-CBFb FRET	RanGTP-Imp inh	Runt-CBFb TRFRET	YIC FRET counter
Cc1c(C(=O)O)cc(C(C)(C)C)n1CCSCCO	-0.3	-21.4	-1.2	5.5	-1.9	1.8	.	.
CC(=O)Nc1cccc(NC(=O)CCN2C(=O)c3ccccc3S2(=O)=O)c1	.	-8.4	-3.2	2.3	.	3.6	.	.
Cc1cc(OCCCN2CCC(C(O)(c3ccccc3)c3ccccc3)CC2)ccc1Br	.	-4.9	.	.	.	.	.	.
O=C(O)CNC(=O)c1ccccc1Br	0.8	-2.3	5.8	0.0	-0.9	?	.	.
COc1ccc(CN2CCN(c3ccccc3OC)CC2)cc1OC	.	-21.0	-7.8	0.0	.	-0.4	.	.
CCN(CC)Cc1c(O)c(Cl)cc2c(C)c(C)c(=O)oc12	90.7*	.	-369.7	8.1	83.0*	20.3*	-202.4	30*
CCCn1c(=N)c(C(=O)NCc2ccc3c(c2)OCO3)cc2c(=O)n3cccc(C)c3nc21	99.3*	-6.0	-5.6	3.6	71.0*	40.2*	-23.6	14.6*
Cc1cc(=O)oc2c(CN3CCC(C)CC3)c(O)c(Cl)cc12	140.2*	-2.9	i	5.6	77.2*	.	41.2*	.
COc1ccccc1N1CCN(Cc2ccsc2)CC1	1.3	-3.9	-7.2	-4.0	54.0*	6.5	-5.9	.
Cc1ccc(S(=O)(=O)N(CC(=O)NCC2CCCO2)Cc2ccc(F)cc2)cc1 (stereo not given)	.	-2.1	-1.8	0.9	.	0.8	.	.
O=[N+]([O-])c1cccc(C(=S)N2CCN(c3ccccc3)CC2)c1	23.8	-5.2	1.8	2.6	52.6*	1.0	20.6	.
NC(=O)c1ccc(Oc2ccc(Cl)cc2)c([N+](=O)[O-])c1	-0.7	-3.8	-3.7	-5.3	-0.1	-6.6	.	.
CC(=O)OC[C@H]1COc2ccc3ccccc3c2[C@H]1N(C)C(C)=O	-0.6	.	-2.1	5.6	0.4	6.2	.	.
CCCC1C(C#N)=C(N)Oc2cc(C)n(C)c(=O)c21 (stereo not given)	96.9*	-3.2	-42.1	4.3	94.9*	18.0*	63.0*	>50
Cc1ccc(C)c(S(=O)(=O)NCc2ccc(C(=O)N3CCCCC3C)cc2)c1 (stereo not given)	-1.0	-9.1	0.5	2.6	0.2	-1.6	.	.
CCN1C(=O)[C@H]2[C@@H](c3ccc(C)cc3)N3C(=O)N(c4cccc(Cl)c4)C(=O)[C@@]3(CC(C)C)[C@H]2C1=O	.	-5.9	-3.2	0.5	.	-2.1	.	.
Clc1ccc(-c2nc3ccncc3[nH]2)cc1	19.5	-8.0	0.1	-1.6	59.2*	?	-9.6	.
COc1ccc2cc(-c3nc4ccccc4n3C)c(=O)oc2c1	127.1*	-7.2	8.2	-6.1	59.5*	43.6*	24.3	11*
CCN1CCN(Cc2c(O)c(Cl)cc3c(C)cc(=O)oc23)CC1	167.9*	-3.6	-419.4	1.8	93.9*	27.0*	18.1	38.8*
COc1ccc(C(=O)c2cc3ccc(O)cc3oc2=O)cc1	88.2*	-2.3	0.1	-0.9	88.0*	48.0*	17.4	15.2*
CCOC(=O)c1sc(Nc2nc3c(OC)cccc3s2)nc1C	81.7*	-4.0	-15.0	0.9	84.1*	2.1	4.7	.
Cc1ccc2nc(N3CCN(C(=O)c4cccs4)CC3)c(C#N)cc2c1	123.7*	0.9	-4.5	-2.4	56.4*	18.5*	-29.6	16*
NS(=O)(=O)c1ccc(NC(=S)NCc2ccccc2)cc1	28.1	-18.1	3.5	-2.1	51.5*	5.3	6.0	.
Cc1nc2[nH]c(=O)c3c(n2n1)NC1=C(C(=O)CC(C)(C)C1)C3c1ccc(F)cc1 (stereo not given)	100.4*	-3.3	-9.7	2.9	80.5*	35.1*	-5.7	4.07*
CN(CCOC(=O)c1ccccc1)Cc1ccccc1	4.4	-4.0	-1.4	1.2	-3.2	-1.1	.	.
SMILES	Runt-SMMHC FRET	CaV13 ICDI inh	HDAC3 inhib	LANA-H2B inh	Runt-CBFb FRET	RanGTP-Imp inh	Runt-CBFb TRFRET	YIC FRET counter
Clc1cccc(Nc2c3c(nc4ncnn24)CCC3)c1	-1.4	-3.8	-2.2	-0.4	54.5*	-0.4	2.8	.
Cc1c(C(=O)NCc2cccc(Cl)c2)sc(=O)n1Cc1cccc(F)c1	.	4.6	.	.	.	.	.	.
O=C1NC(=S)S/C1=C1\Sc2ccccc2N1CCCS(=O)(=O)O	122.7*	.	6.5	-0.8	88.1*	26.6*	26.6	14.9*
COc1ccc(OC)c(NC(=O)CSc2nc3scc(C)c3c(=O)[nH]2)c1	.	-4.2	-0.8	-1.8	.	1.9	.	.
COc1ccc(C(CCN2CCN(c3ccccc3)CC2)c2c(OC)cc(OC)c3c(-c4ccccc4)cc(=O)oc23)cc1 (stereo not given)	-2.9	-9.9	-0.2	2.3	55.2*	4.3	-2.5	.
CC1(C(=O)NS(=O)(=O)c2ccc(C#N)cc2)CCN1C(=O)c1ccccc1CCc1ccccc1 (stereo not given)	.	-6.0	.	.	.	.	.	.
Cc1c(O)ccc2c3c(c(=O)oc12)CCC(C)C3 (stereo not given)	118.0*	3.0	0.2	0.7	66.1*	37.2*	19.7	14*
C=CCn1c(-c2cccs2)nc2nc3ccccc3nc21	126.1*	-5.3	-218.8	-4.1	55.3*	11.5	-14.9	.
Cc1cc(C)c2c(n1)sc1c(O)cc(=O)[nH]c12	35.7	-2.9	-2.5	0.4	51.9*	-0.3	21.4	.
N#C/C(=C\c1cccs1)c1nc2ccccc2[nH]1	-3.4	-19.4	10.3	1.3	0.6	1.4	.	.
O=C(NCc1ccco1)c1ccc2ccccc2n1	0.4	-2.5	-4.8	-3.2	-8.2	-3.0	.	.
CC(C)(C)n1nc2c(c1NC(=O)Cc1ccc(F)cc1)CS(=O)(=O)C2	.	-6.8	-0.5	-3.5	.	0.4	.	.
CCCC1=C(C(=O)OCC)C(c2ccccc2OC)NC(=O)N1 (stereo not given)	6.2	.	-0.9	2.8	-2.5	6.2	.	.
CN(C)Cc1c(O)ccc2ccccc12	0.5	-3.6	-7.6	3.6	7.3	0.0	.	.
COCCC(=O)N1CCC(Oc2ccc(C(=O)N3CCCC(OC)C3)cc2)CC1 (stereo not given)	.	-6.9	.	.	.	2.0	.	.

Compound activity as filed in PubChem.
